# Vif imaging: HIV Vif inhibition. HEK293T cells, Vif self-association by quenched fluorescence, imaging, 24 h. 0.35% of 340,000 active. inhibition, % at 7.49 µM. AID 602346; in the data active = inhibition above about 50%, passing the limit was not always enough
# SR-BI uptake up: enhances SR-BI lipid uptake from DiI-HDL | CHO ldlA[mSR-BI] cells, DiI-HDL uptake fluorescence, 3 h; 100 = double the neutral-control signal | activation, % at 12.5 µM | 0.096% of 320,000 active;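 active = mean replicate activation of at least 60% and every replicate at or above 60%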;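 also: 0% = median plate neutral-control signal and 100% = twice that signal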
#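 System: CHO ldlA[mSR-BI] cells / Medium: HEPES-buffered (25 mM, pH 7.4) F12 plus 0.5% BSA / Probe or stimulus: labelled HDL, 10 µg/mL / Doses: single compound concentration, delivered by pin transfer / Schedule: 3 h, 37 °C / Measured by: DiI fluorescence, bottom read / Measure: cell-associated DiI fluorescence as measure of HDL uptake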
# PKA-R1A activ: PKA-R1A complex activation; 0.083% of 340,000 active; activation, % at 11.4 µM; AID 504707; P00514+P68181; PKA-R1A dissociation, Cy5-IP20 fluorescence polarization; scaled: DMSO 0%, 113 µM cGMP 100%;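 active = percent activation above the mean of all tested compounds plus 3 SD, cut at about 19% in these data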;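 also: higher means more PKAc released from R1A so a rise in polarization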
# PKA-R2B act: activators of human PKA-R2B complex; PKA-R2B holoenzyme dissociation, Cy5-IP20 fluorescence polarization; R2B truncated from residue 108, S112A mutant; 0% DMSO only, 100% 113 µM cGMP; AID 504700; activation, % at 11.4 µM; P22694+P31323; 0.079% of 340,000 active;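 active = activation above a cutoff set at the mean over all compounds plus 3 SD, cut at about 18% in these data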;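 also: higher means more holoenzyme dissociation and a rise in polarization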
# Target sequence (P31323 whole entry, looked up, other chains not shown, the tested form may be a part): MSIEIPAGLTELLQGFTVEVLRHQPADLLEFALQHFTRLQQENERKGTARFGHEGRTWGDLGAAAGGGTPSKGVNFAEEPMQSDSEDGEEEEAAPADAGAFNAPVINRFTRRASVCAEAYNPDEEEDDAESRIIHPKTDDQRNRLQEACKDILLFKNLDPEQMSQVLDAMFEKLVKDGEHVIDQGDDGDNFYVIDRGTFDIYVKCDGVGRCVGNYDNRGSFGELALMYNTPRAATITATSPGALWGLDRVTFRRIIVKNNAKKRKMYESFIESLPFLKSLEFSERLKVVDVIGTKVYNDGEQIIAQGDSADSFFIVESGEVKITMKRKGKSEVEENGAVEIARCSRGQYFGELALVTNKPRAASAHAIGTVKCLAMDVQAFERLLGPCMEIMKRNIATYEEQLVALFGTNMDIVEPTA
# SR-BI DiI inh: blocks mouse SR-BI lipid uptake from DiI-HDL | Q61009 | ldlA[mSR-BI] CHO cells, DiI-HDL uptake fluorescence, 3 h | inhibition, % at 12.5 µM | 0.96% of 320,000 active | AID 488896;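 active = mean replicate inhibition of at least 70% and a set share of replicates each scoring 70 or more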;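 also: 0% = median of neutral control wells and 100% = median of positive control wells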
# * hit, by the source's call; i = inactive; ? = inconclusive; · = no result shown. Hits are enriched below; roughly 1.4% of the tested compounds scored in any of these assays.
SMILES,Vif imaging,SR-BI uptake up,PKA-R1A activ,PKA-R2B act,SR-BI DiI inh
COc1ccc(N(CC(=O)NCCc2ccc(OC)c(OC)c2)S(=O)(=O)c2ccc(OC)c(OC)c2)cc1,7.9,2.4,-11.5,1.2,-2.4
CN(C)c1cccc(Oc2nc3c(c(=O)n(C)c(=O)n3C)n2C)c1,-3.0,-89.0,-3.9,-0.1,89.0*
N#Cc1c(NC(=O)/C=C/c2ccco2)sc2c1CCCC2,0.9,-80.1,-0.7,-11.8,80.1*
Cc1cc(C)n(-c2cc(N3CCOCC3)nc(-c3ccccc3)n2)n1,-2.4,-84.7,-10.7,-9.7,84.7*
O=C(NCc1cccs1)C1CCC(CNS(=O)(=O)c2cccs2)CC1 (centres undefined),-1.3,6.3,-0.8,-1.4,-6.3
CN1C(=O)C(C)(C)c2cc(S(=O)(=O)N3CCCCCC3)ccc21,87.7*,-4.4,-8.6,3.4,4.4
COc1ccc(-c2nc(-c3ccc(O)cc3O)cs2)cc1OC,-1.1,-91.1,3.2,-12.9,91.1*
CC(Oc1cc2oc(=O)c3c(c2cc1Cl)CCCC3)C(=O)NCc1cccnc1 (centres undefined),-6.8,-9.8,-16.9,7.1,9.8
CC(=O)N1C[C@H]2CON(C)[C@H]2C[C@H]1c1ccc(-c2ccccc2)cc1,3.8,·,0.1,0.0,·
C/C(=N\NC(=O)c1ccccc1O)c1c(O)cc(C)oc1=O,-2.1,-101.5,-8.5,-1.7,101.4*
COc1cc2ccccc2cc1C(=O)NC1CCCC1,5.3,-33.8,5.8,-0.3,33.8
COc1cc(-c2cc(C(=O)Nc3cccc(C(C)=O)c3)c3ccccc3n2)cc(OC)c1OC,-0.9,-84.5,-6.6,-5.0,84.5*
NC(=S)NN=C(c1ccc(Br)cc1)C1CC1,-3.0,-78.6,7.1,-9.2,78.6*
CCOc1ccc(-c2cc(C(=O)NCCCn3ccnc3)c3cc(Br)ccc3n2)cc1,61.3*,-54.9,2.6,-6.5,54.9
CC(C)C(c1nnnn1Cc1ccc2c(c1)OCO2)N1CCN(c2ccccc2)CC1 (centres undefined),-11.8,-14.6,1.7,-7.8,14.6
COc1cc(/C=N/NC(=O)c2ccncc2)ccc1OCCN1CCCCC1,0.4,2.6,-15.9,-4.3,-2.6
COc1ccc(-c2cc3cc(OC)c(OC)cc3cn2)cc1,-1.5,-79.1,-16.9,-9.0,79.1*
CCOc1ccc(CN(C)C(=O)CNC(=O)C2CCCCC2)cc1OC,0.0,·,0.3,5.6,·
Cc1cc(NC(=O)c2cc(-c3ccccc3C)nc3ccccc23)no1,-5.0,-44.7,-15.6,2.7,44.7
Nc1ccccc1C(=O)NNC1=C(C(=O)C(F)(F)F)CCC1,8.1,-98.0,6.4,8.9,98.0*
Cc1cc(Nc2ccc(Br)cc2)nc(-c2ccccc2O)n1,4.0,-75.1,3.2,-0.7,75.1*
CCOc1ccc(NC(=O)/C(C#N)=C/c2ccc(N3CCCC3)c(C)c2)cc1,?,-95.6,-5.2,2.1,95.6*
CC(=O)c1cccc(NC(=O)Nc2csc3c2CCCC3)c1,-6.0,-75.2,-7.1,-1.6,75.2*
Cc1nc(-c2ccccc2)sc1C1(C)CC(c2cccc([N+](=O)[O-])c2)=NO1 (centres undefined),·,2.2,7.8,-4.2,-2.2
COc1ccc(C2=NS(=O)(=O)N(C)C(C(=O)NCc3cccs3)=C2)cc1OC,·,-32.5,-3.1,2.8,32.5
SMILES,Vif imaging,SR-BI uptake up,PKA-R1A activ,PKA-R2B act,SR-BI DiI inh
Cc1ccc2nc(-c3ccc(SCC(=O)Nc4ccc5c(c4)OCCO5)nc3)[nH]c2c1,-1.3,·,-5.1,-8.9,·
N#CCCN(Cc1cccnc1)C(=O)c1sc2cc(F)ccc2c1Cl,-3.8,-19.7,-1.9,-8.0,19.7
CCOC(=O)c1ccc(S(=O)(=O)N2CCC(N3CCCCCC3)CC2)cc1,1.9,·,-10.4,0.4,·
CCc1ccc(Nc2nnc(SCC(=O)NCCN3C(=O)CSC3=O)s2)cc1,-3.0,-9.5,4.8,11.5,9.5
Cn1c(SCc2cccc(C(F)(F)F)c2)nnc1-c1ccco1,-2.9,164.0*,0.4,-11.2,-164.0
CC1CCCN(CC(O)CN2CCN(CC(O)CN3CCCC(C)C3)C(C)C2)C1 (centres undefined),0.4,17.3,-10.1,-3.8,-17.3
Cc1ccccc1N1C(=O)c2cccc3c(N(C)CCO)ccc(c23)C1=O,i,-7.2,-1.8,4.2,7.2
Cc1ccc(-c2[nH]nc(N)c2N=Nc2cccc(Cl)c2C)cc1,7.0,-83.6,3.1,-11.2,83.6*
CCCCNc1c(-c2ccc(OC)c(SC3CCCCC3)c2)nc2cnccn12,-5.5,-27.3,-0.9,-3.0,27.3
O=C(CCN1C(=O)[C@@H]2Cc3ccccc3CN2C1=O)N[C@H](C(=O)O)c1ccccc1,-7.4,14.5,-4.8,2.4,-14.5
COc1ccc(-c2csc(C3=C(O)CN(C(C)C)C3=N)n2)cc1OC,10.2,-84.2,8.0,3.0,84.2*
Cc1cc(C)c(O)c(CN(C)Cc2cc(Cl)cc(Cl)c2O)c1,-1.5,-112.2,3.0,-0.2,112.2*
O=C(Nc1ccc(Cl)cc1F)c1ccc2c(c1)C(=O)N(Cc1ccncc1)C2=O,-6.8,·,·,·,·
Oc1ccc(Nc2nc3ccccc3nc2Nc2ccc(O)cc2)cc1,9.0,-90.1,-7.1,-8.2,90.1*
CCn1c(C)nc2cc(C(=O)N/N=C/c3ccc(O)c(O)c3O)ccc21,8.4,5.5,-3.6,1.5,-5.5
CSc1ccccc1NC(=O)CN1CC(C)OC(C)C1 (centres undefined),-2.0,29.9,-5.2,-1.6,-29.9
CN1C(=O)C2(NCCc3c2[nH]c2ccccc32)c2ccccc21 (centres undefined),16.6,-7.0,-1.8,1.0,7.0
Cc1cccn2c(CNC3CCCc4ccccc43)c(C(=O)N3CCOCC3)nc12 (centres undefined),3.8,·,2.8,-11.3,·
Cc1ccc(NC(=O)CN(C)C(=O)COc2ccccc2-c2ccccc2)cc1,2.5,8.4,5.9,-0.4,-8.4
COc1ccc(C2=Nn3c(nnc3-c3ccc(OC)cc3)SC2)cc1,65.5*,-71.7,8.7,-0.9,?
CC(=O)NC(c1cccc(F)c1)c1nc(-c2cnn(C)c2)cs1 (centres undefined),4.4,·,·,·,·
CCn1cc(C(=O)NP(=O)(Nc2ccc(C)cc2)Nc2ccc(C)cc2)c2ccccc21,1.6,164.8*,5.5,-0.5,-164.8
CCOC(=O)Cn1c(COc2ccccc2OC)[n+](C)c2ccccc21,65.6*,·,·,·,·
CCOC(=O)c1[nH]c2ccc(OC)cc2c1NC(=S)N1CCN(c2cccc(C)c2C)CC1,-0.8,-72.9,-8.0,-0.2,72.9*
Fc1ccc(C2=NN(c3ccccc3)C(c3ccco3)C2)cc1 (centres undefined),4.0,-20.8,-20.3,-7.0,20.8
CC(=O)Nc1nonc1-c1nc2ccccc2n1C,79.7*,-4.6,-10.9,-2.9,4.6
COc1ccc(CCNC(=O)c2ccc(CNS(=O)(=O)c3cc(C)ccc3C)cc2)cc1OC,-13.6,-78.9,4.5,8.7,78.9*
